Laboratory results reported in ChEMBL document CHEMBL4382192, “Discovery of a potent dual ALK and EGFR T790M inhibitor” (Eur J Med Chem, 2017).

Key:
[1] = Inhibition of EGFR/ALK L1152R mutant in human DFCI076 cells assessed as reduction in cell viability after 72 hrs by MTS assay; type: cell-based
[2] = biological target: Bone morphogenetic protein receptor type-1A (Homo sapiens) (UniProt P36894); assay: Binding affinity to wild-type human partial length BMPR1A (Q214 to I532 residues) expressed in bacterial expression system assessed as residual binding level at 1 uM by Kinomescan method relative to control
[3] = biological target: Ribosomal protein S6 kinase alpha-6 (Homo sapiens) (UniProt Q9UK32); assay: Binding affinity to wild-type human partial length C-terminal RSK4 kinase domain 2 (I401 to Y711 residues) expressed in bacterial expression system assessed as residual binding level at 1 uM by Kinomescan method relative to control
[4] = biological target: Ribosomal protein S6 kinase alpha-3 (Homo sapiens) (UniProt P51812); assay: Binding affinity to wild-type human partial length N-terminal RSK2 kinase domain 1 (M1 to D394 residues) expressed in mammalian expression system assessed as residual binding level at 1 uM by Kinomescan method relative to control
[5] = biological target: Dual specificity mitogen-activated protein kinase kinase 4 (Homo sapiens) (UniProt P45985); assay: Binding affinity to wild-type human partial length MEK4 (S84 to D399 residues) expressed in mammalian expression system assessed as residual binding level at 1 uM by Kinomescan method relative to control
[6] = test system: Receptor-type tyrosine-protein kinase FLT3 (Homo sapiens), P36888 [R834Q]; assay: Binding affinity to human partial length FLT3 R834Q mutant (V592 to Y969 residues) expressed in mammalian expression system assessed as residual binding level at 1 uM by Kinomescan method relative to control
Method in brief: (§1)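 Kinome-wide selectivity panel run by the KINOMEscan method, with the test compound at a single concentration of 1 μM. Wild-type and mutant kinases were profiled in the same screen.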

[7] = biological target: Activin receptor type-1-like (Homo sapiens) (UniProt P37023); assay: Binding affinity to wild-type human ACVRL1 (L164 to Q503 residues) expressed in bacterial expression system assessed as residual binding level at 1 uM by Kinomescan method relative to control
Chain of Activin receptor type-1-like (Homo sapiens) (P37023 whole entry, the tested form may be a part): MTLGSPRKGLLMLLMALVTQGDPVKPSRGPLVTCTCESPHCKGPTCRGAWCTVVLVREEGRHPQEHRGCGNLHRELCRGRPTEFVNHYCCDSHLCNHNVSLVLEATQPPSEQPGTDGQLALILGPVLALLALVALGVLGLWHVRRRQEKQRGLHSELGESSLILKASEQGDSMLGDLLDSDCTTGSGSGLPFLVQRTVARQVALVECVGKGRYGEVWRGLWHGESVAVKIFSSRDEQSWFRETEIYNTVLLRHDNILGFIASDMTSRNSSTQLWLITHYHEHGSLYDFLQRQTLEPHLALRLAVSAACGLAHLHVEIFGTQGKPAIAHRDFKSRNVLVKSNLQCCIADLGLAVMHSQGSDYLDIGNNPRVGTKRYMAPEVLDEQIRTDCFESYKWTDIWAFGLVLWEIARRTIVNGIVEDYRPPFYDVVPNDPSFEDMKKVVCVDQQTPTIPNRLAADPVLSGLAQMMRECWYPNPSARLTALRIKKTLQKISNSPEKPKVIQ

[8] = biological target: Mitogen-activated protein kinase 10 (Homo sapiens) (UniProt P53779); assay: Binding affinity to wild-type human partial length JNK3 (V28 to Q422 residues) expressed in mammalian expression system assessed as residual binding level at 1 uM by Kinomescan method relative to control
Chain of Mitogen-activated protein kinase 10 (Homo sapiens) (P53779 whole entry, the tested form may be a part): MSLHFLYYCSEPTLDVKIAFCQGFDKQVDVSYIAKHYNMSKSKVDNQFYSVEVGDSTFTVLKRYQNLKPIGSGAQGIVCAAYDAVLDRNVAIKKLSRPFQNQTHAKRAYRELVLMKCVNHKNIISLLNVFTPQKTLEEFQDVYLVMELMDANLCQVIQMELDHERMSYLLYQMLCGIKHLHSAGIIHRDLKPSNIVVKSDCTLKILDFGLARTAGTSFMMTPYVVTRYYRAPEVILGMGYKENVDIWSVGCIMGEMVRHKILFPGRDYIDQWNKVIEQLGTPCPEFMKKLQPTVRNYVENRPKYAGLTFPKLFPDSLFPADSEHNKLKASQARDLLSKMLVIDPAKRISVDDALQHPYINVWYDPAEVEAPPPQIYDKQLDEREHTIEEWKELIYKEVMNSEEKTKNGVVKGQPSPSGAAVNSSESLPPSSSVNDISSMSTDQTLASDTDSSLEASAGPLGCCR

[9] = test system: Tyrosine-protein kinase ABL1 (Homo sapiens), P00519 [F317I]; assay: Binding affinity to human non-phosphorylated ABL1 F317I mutant (S229 to K512 residues) expressed in mammalian expression system assessed as residual binding level at 1 uM by Kinomescan method relative to control; method in brief: as §1
[10] = test system: Phosphatidylinositol 4,5-bisphosphate 3-kinase catalytic subunit alpha isoform (Homo sapiens), P42336 [Q546K]; assay: Binding affinity to human partial length PIK3CA Q546K mutant (R108 to N1068 residues) expressed in mammalian expression system assessed as residual binding level at 1 uM by Kinomescan method relative to control
Chain of Phosphatidylinositol 4,5-bisphosphate 3-kinase catalytic subunit alpha isoform (Homo sapiens), P42336 [Q546K] (P42336 whole entry Q546K, the tested form may be a part, canonical isoform): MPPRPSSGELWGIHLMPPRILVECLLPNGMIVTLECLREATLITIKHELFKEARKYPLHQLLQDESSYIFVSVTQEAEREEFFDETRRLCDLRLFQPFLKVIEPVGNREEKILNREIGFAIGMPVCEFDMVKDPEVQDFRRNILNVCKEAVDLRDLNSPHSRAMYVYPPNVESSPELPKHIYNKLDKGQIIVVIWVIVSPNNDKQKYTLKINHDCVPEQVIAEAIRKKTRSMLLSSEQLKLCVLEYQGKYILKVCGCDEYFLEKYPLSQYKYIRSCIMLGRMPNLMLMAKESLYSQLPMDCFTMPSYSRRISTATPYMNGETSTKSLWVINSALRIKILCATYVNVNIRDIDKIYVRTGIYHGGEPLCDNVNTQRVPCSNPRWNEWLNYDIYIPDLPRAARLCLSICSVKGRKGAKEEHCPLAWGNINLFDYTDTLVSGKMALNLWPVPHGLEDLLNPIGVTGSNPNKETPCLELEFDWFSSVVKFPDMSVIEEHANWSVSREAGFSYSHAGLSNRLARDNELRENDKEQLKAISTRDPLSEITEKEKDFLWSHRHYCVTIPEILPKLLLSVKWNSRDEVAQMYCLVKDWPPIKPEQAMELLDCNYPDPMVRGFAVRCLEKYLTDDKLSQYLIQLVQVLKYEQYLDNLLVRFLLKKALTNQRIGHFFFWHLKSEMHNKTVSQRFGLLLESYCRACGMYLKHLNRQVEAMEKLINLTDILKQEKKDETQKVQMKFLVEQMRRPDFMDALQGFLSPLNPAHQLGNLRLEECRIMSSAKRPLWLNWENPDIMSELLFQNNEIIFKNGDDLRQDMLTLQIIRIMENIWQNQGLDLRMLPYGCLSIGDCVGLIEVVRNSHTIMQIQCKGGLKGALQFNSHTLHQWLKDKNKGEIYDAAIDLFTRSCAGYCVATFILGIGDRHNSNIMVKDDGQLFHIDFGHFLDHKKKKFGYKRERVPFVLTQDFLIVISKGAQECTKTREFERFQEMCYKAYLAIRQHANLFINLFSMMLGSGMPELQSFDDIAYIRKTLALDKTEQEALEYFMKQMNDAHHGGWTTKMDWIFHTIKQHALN

[11] = biological target: Receptor tyrosine-protein kinase erbB-4 (Homo sapiens, UniProt Q15303); assay: Inhibition of recombinant N-terminal GST-tagged human ErbB4 cytoplasmic domain expressed in baculovirus expression system by Z-LYTE assay
[12] = biological target: Death-associated protein kinase 1 (Homo sapiens) (UniProt P53355); assay: Binding affinity to wild-type human partial length DAPK1 (M1 to F296 residues) expressed in bacterial expression system assessed as residual binding level at 1 uM by Kinomescan method relative to control
[13] = biological target: Ephrin type-B receptor 1 (Homo sapiens) (UniProt P54762); assay: Binding affinity to wild-type human partial length EPHB1 (P589 to T911 residues) expressed in bacterial expression system assessed as residual binding level at 1 uM by Kinomescan method relative to control
[14] = Drug uptake in mouse plasma at 10 mg/kg, po after 8 hrs; type: ADME, organism-based
[15] = test system: Mycobacterium tuberculosis; assay: Binding affinity to wild-type Mycobacterium tuberculosis partial length PKNB (M1 to G279 residues) expressed in mammalian expression system assessed as residual binding level at 1 uM by Kinomescan method relative to control; method in brief: as §1
[16] = biological target: Serine/threonine-protein kinase D3 (Homo sapiens) (UniProt O94806); assay: Binding affinity to wild-type human partial length PRKD3 (S543 to E863 residues) expressed in bacterial expression system assessed as residual binding level at 1 uM by Kinomescan method relative to control
[17] = biological target: Cyclin-dependent kinase 2 (Homo sapiens) (UniProt P24941); assay: Binding affinity to wild-type human full length CDK2 (M1 to L298 residues) expressed in bacterial expression system assessed as residual binding level at 1 uM by Kinomescan method relative to control
[18] = biological target: Serine/threonine-protein kinase PAK 4 (Homo sapiens) (UniProt O96013); assay: Binding affinity to wild-type human partial length PAK4 (Q144 to R438 residues) expressed in bacterial expression system assessed as residual binding level at 1 uM by Kinomescan method relative to control
Chain of Serine/threonine-protein kinase PAK 4 (Homo sapiens) (O96013 whole entry, looked up, the tested form may be a part): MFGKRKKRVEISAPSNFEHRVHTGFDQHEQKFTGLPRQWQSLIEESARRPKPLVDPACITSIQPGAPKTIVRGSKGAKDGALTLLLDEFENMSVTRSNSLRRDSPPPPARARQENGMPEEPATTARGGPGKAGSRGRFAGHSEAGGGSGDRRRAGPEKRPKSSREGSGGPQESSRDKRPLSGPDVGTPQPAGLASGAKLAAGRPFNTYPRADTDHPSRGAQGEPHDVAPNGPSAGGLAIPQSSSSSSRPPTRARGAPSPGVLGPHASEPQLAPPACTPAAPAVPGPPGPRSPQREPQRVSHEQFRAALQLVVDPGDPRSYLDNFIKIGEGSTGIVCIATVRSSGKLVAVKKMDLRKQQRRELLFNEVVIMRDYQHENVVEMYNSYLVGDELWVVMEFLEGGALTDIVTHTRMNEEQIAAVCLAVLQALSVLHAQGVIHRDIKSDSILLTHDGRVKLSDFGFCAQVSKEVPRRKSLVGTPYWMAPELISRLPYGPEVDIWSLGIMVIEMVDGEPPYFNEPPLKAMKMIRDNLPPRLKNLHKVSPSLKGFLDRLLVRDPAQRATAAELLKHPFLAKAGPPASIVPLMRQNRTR

[19] = test system: Mast/stem cell growth factor receptor Kit (Homo sapiens), P10721 [D816H]; assay: Binding affinity to human partial length KIT D816H mutant (I571 to D952 residues) expressed in mammalian expression system assessed as residual binding level at 1 uM by Kinomescan method relative to control; method in brief: as §1
[20] = biological target: Tyrosine-protein kinase receptor Tie-1 (Homo sapiens) (UniProt P35590); assay: Binding affinity to wild-type human partial length TIE1 (T819 to A1138 residues) expressed in bacterial expression system assessed as residual binding level at 1 uM by Kinomescan method relative to control
Chain of Tyrosine-protein kinase receptor Tie-1 (Homo sapiens) (P35590 whole entry, the tested form may be a part): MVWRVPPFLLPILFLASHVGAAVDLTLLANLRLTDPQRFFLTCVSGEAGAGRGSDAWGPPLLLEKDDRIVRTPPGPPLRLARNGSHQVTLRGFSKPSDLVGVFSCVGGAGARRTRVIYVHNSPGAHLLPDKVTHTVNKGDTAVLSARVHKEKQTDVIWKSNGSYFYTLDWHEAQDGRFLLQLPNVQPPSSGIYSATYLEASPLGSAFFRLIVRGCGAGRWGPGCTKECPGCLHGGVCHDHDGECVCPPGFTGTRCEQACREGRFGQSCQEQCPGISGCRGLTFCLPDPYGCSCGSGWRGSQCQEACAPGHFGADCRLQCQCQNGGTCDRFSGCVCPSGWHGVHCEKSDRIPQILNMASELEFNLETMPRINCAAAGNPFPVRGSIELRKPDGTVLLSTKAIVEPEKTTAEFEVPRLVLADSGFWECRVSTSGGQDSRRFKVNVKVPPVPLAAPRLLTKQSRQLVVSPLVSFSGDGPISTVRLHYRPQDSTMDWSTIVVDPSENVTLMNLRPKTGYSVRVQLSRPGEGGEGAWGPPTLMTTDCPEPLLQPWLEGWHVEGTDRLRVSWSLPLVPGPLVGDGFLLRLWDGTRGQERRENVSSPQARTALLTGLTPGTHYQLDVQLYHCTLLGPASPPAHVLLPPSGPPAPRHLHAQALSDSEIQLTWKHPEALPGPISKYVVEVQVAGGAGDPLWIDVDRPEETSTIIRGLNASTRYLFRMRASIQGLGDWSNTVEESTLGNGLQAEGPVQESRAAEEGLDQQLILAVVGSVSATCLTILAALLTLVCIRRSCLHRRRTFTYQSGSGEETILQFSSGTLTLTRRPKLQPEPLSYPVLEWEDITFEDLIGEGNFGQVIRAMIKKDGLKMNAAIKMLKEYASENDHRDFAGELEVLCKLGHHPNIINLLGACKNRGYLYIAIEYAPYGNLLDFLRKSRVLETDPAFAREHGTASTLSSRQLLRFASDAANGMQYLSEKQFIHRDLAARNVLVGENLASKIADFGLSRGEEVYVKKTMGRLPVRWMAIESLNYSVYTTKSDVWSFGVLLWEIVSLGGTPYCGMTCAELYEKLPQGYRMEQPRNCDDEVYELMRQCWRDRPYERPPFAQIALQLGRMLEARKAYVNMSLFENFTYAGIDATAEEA

[21] = biological target: Mitogen-activated protein kinase 15 (Homo sapiens) (UniProt Q8TD08); assay: Binding affinity to wild-type human partial length ERK8 (M1 to P437 residues) expressed in bacterial expression system assessed as residual binding level at 1 uM by Kinomescan method relative to control
[22] = biological target: Macrophage colony-stimulating factor 1 receptor (Homo sapiens) (UniProt P07333); assay: Binding affinity to wild-type human partial length autoinhibited CSF1R (Y538 to S939 residues) expressed in mammalian expression system assessed as residual binding level at 1 uM by Kinomescan method relative to control
Chain of Macrophage colony-stimulating factor 1 receptor (Homo sapiens) (P07333 whole entry, the tested form may be a part): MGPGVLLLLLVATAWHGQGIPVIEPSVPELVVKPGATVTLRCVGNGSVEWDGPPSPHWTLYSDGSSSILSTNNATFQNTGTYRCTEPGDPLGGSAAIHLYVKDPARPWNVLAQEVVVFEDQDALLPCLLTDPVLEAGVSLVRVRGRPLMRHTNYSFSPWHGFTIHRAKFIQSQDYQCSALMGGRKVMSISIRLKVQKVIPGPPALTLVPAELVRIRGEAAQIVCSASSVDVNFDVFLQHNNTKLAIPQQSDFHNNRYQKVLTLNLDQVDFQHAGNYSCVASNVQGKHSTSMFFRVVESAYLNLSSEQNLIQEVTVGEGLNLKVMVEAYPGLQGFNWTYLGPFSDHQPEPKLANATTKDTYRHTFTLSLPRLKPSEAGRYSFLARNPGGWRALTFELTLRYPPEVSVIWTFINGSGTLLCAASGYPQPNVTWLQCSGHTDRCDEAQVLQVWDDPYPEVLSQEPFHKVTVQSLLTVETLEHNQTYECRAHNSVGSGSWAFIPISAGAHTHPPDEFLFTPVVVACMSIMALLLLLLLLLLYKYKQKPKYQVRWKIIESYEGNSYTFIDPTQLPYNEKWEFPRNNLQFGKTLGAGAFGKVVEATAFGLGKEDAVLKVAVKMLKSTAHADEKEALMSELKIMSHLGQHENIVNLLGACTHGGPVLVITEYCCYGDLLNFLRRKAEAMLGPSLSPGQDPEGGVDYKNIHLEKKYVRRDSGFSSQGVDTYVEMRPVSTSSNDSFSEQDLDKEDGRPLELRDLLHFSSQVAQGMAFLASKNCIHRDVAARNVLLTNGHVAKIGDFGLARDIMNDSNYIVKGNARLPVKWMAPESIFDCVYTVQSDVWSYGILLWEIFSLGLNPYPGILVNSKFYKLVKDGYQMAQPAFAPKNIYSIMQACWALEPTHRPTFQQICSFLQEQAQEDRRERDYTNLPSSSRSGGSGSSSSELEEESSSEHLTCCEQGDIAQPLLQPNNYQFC

[23] = biological target: High affinity nerve growth factor receptor (Homo sapiens) (UniProt P04629); assay: Binding affinity to wild-type human partial length TRKA (G475 to G790 residues) expressed in mammalian expression system assessed as residual binding level at 1 uM by Kinomescan method relative to control
[24] = biological target: Tyrosine-protein kinase HCK (Homo sapiens) (UniProt P08631); assay: Binding affinity to wild-type human full length HCK (M22 to P526 residues) expressed in bacterial expression system assessed as residual binding level at 1 uM by Kinomescan method relative to control
Method in brief: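 Single-point kinome-wide KINOMEscan binding panel, test compound at 1 μM, run by the provider's standard protocol.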

[25] = biological target: Tyrosine-protein kinase Mer (Homo sapiens) (UniProt Q12866); assay: Binding affinity to wild-type human partial length MERTK (R557 to L884 residues) expressed in bacterial expression system assessed as residual binding level at 1 uM by Kinomescan method relative to control

C=CC(=O)Nc1cc(Nc2ncc(Cl)c(Nc3ccccc3S(=O)(=O)C(C)C)n2)c(OC)cc1N(C)CCN(C)C
EC50 [1]: 820 nM | Activity [2]: 65% | Activity [3]: 15% | Activity [4]: 1.7% | Activity [5]: 100% | Activity [6]: 26% | Activity [7]: 30% | Activity [8]: 82% | Activity [9]: 0.05% | Activity [10]: 83% | IC50 [11]: 3 nM | Activity [12]: 59% | Activity [13]: 38% | concentration at 8 h [14]: 10 nM | Activity [15]: 50% | Activity [16]: 0% | Activity [17]: 83% | Activity [18]: 78% | Activity [19]: 41% | Activity [20]: 8.8% | Activity [21]: 73% | Activity [22]: 92% | Activity [23]: 13% | Activity [24]: 49% | Activity [25]: 2.7%
